From ChEMBL document CHEMBL1157082, “Sesquiterpenes from Oplopanax horridus” (J Nat Prod, 2010) come the findings set out here.

Usually MIC stands for the smallest concentration in the dilution series that meets the test's criterion for growth inhibition.

Data set [1] can be described thus: Selectivity index, ratio of IC50 for african green monkey Vero cells to MIC for Mycobacterium tuberculosis Erdman. Format: functional.
Data set [2] relates to Mycobacterium tuberculosis. The experiment in a line: Antituberculosis activity against Mycobacterium tuberculosis Erdman by microplate alamar blue assay. Format: functional. The procedure, abridged:
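MIC read by microplate Alamar Blue assay against virulent M. tuberculosis Erdman (ATCC 35801). Rifampin served as positive control. Crude fractions were scored as percent inhibition at several concentrations, and pure isolates as MICs.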

The next data set has as its system Vero. Kind of data set: Cytotoxicity against african green monkey Vero cells. Format: cell-based. The settings on record: chlorocebus sabaeus. In a few lines: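 IC50 in Vero cells, run alongside the MIC assay. Test concentrations were at or below 1% of the maximum achievable stock concentration in DMSO.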
For data set [3], the system named is Mycobacterium tuberculosis. The experiment in a line: Antituberculosis activity against Mycobacterium tuberculosis H37Ra by microplate alamar blue assay. Format: functional. A general note: The colour change of resazurin is a common sign of viable cells or microbes.

In brackets after ≈: the same amount, converted by molar mass.

As for `CCCCCCC/C=C\[C@H](O)C#CC#C[C@@H](O)CC` [OPLOPANDIOL], the “Selectivity Index” value in data set [1] turned out to be 6.2. This compound also registered an MIC in data set [2] of 61.5 µg/mL (≈ 234 µM). In the data set with Vero, the Activity entry is “Non-toxic”.
In the case of `c1cc2c(cc1[C@H]1OC[C@H]3[C@@H]1CO[C@@H]3c1ccc3c(c1)OCO3)OCO2` [SESAMIN], the MIC in data set [3] is greater than 200 µg/mL.
In data set [2], `C=C[C@@](C)(O)CC[C@@H](O)[C@]1(C)CC[C@H](C(C)(C)O)O1` (relative stereo) [NEROPLOFUROL] yielded a minimum inhibitory concentration (MIC) greater than 128 µg/mL. Also, the Activity result in the data set with Vero is “Non-toxic”.
`C=CC1(C)CC/C=C(/C)CCC(C(C)(C)O)O1` (stereo not given) [NEROPLOMACROL]: in data set [2], the minimum inhibitory concentration (MIC) is greater than 128 µg/mL. Moreover, the Activity entry with Vero is “Non-toxic”.
`C=C[C@@H](O)C#CC#C[C@@H](O)/C=C\CCCCCCC` [FALCARINDIOL]: in data set [2], the minimal inhibitory concentration (MIC) stood at 6.2 µg/mL (≈ 23.8 µM). Further, the Activity entry in the data set on Vero was “Non-toxic”.
